Measured values: ChEMBL document CHEMBL1127562, “N-substituted spirosuccinimide, spiropyridazine, spiroazetidine, and acetic acid aldose reductase inhibitors derived from isoquinoline-1,3-diones. 2” (J Med Chem, 1994)
Several values for one entry are separate records, joined by “and”; a condition that tells them apart may be missing. Equal entries are not always repeated. Activity calls are given as the source filed them. No cut-off for these calls is given here.

Legend:
[1] = biological target: Aldo-keto reductase family 1 member B1 (Bos taurus) (UniProt P16116); assay: Inhibition of aldose reductase activity in partially purified bovine lens preparation at 10e-5 M
Procedure, shortened: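 Partially purified bovine lens aldose reductase. Reduction of DL-glyceraldehyde substrate followed spectrophotometrically. Activity expressed as average inhibition at the tested concentrations, 1×10^-5, 1×10^-6, 1×10^-7 and 4×10^-6 M as printed; IC50 in M where given.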

[2] = test system: Rattus norvegicus; assay: Tested for in vivo inhibition of galactitol accumulation in the sciatic nerve galactose-fed rats at the dose of 25.9 (mg/kg/day); assay type: functional
Procedure, shortened: (§1)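 Rats were given a 20% galactose diet for 4 days, with the test compound administered in the diet. Sciatic nerve galactitol accumulation was measured, and activity is given as % inhibition at the stated daily dose (mg/kg/day). Values are mean ± SEM, n = 6 animals; p < 0.01 unless indicated. NS means no significant inhibition of polyol accumulation.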

[3] = test system: Rattus norvegicus; assay: Tested for in vivo inhibition of galactitol accumulation in the lens of galactose-fed rats at the dose of 25.9 (mg/kg/day); NS=Not significant; assay type: functional, organism-based; settings: Lens of camera-type eye
[4] = test system: Rattus norvegicus; assay: Tested for in vivo inhibition of galactitol accumulation in the lens of galactose-fed rats at the dose of 86.1 (mg/kg/day); assay type: functional, Lens of camera-type eye
Procedure, shortened: (§2)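 Galactosemic rats were fed 20% galactose for 4 days, with the compound mixed into the diet. […] galactitol accumulation was measured, and activity is given as % inhibition at the stated daily dose (mg/kg/day). Values are mean ± SEM of six animals; p < 0.01 unless indicated. NS means no significant inhibition of polyol accumulation.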

[5] = test system: Rattus norvegicus; assay: Tested for in vivo inhibition of galactitol accumulation in the lens of galactose-fed rats at the dose of 25 (mg/kg/day); assay type: functional, Lens of camera-type eye
[6] = test system: Rattus norvegicus; assay: Tested for in vivo inhibition of galactitol accumulation in the sciatic nerve of galactose-fed rats at the dose of 25 (mg/kg/day); assay type: functional; procedure, shortened: as §1
[7] = test system: Rattus norvegicus; assay: Tested for in vivo inhibition of galactitol accumulation in the sciatic nerve of galactose-fed rats at the dose of 0.5 (mg/kg/day); assay type: functional; procedure, shortened: as §1
[8] = test system: Rattus norvegicus; assay: Tested for in vivo inhibition of galactitol accumulation in the sciatic nerve of galactose-fed rats at the dose of 0.9 (mg/kg/day); assay type: functional; procedure, shortened: as §1
[9] = test system: Rattus norvegicus; assay: Tested for in vivo inhibition of galactitol accumulation in the sciatic nerve of galactose-fed rats at the dose of 93.6 (mg/kg/day); assay type: functional
Procedure, shortened: (§3)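 Rats fed a 20% galactose diet for 4 days, with test compound given in the diet at the stated daily dose (mg/kg/day). Read-out is inhibition of galactitol (polyol) accumulation in sciatic nerve. Values are % inhibition, mean ± SEM of six animals; p < 0.01 unless marked (some p < 0.05). NS = no significant inhibition of polyol accumulation. Tolrestat was the reference standard.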

[10] = test system: Rattus norvegicus; assay: Tested for in vivo inhibition of galactitol accumulation in the lens of galactose-fed rats at the dose of 49.3 (mg/kg/day); NS=Not significant; assay type: functional, organism-based; settings: Lens of camera-type eye
[11] = test system: Rattus norvegicus; assay: Tested for in vivo inhibition of galactitol accumulation in the sciatic nerve of galactose-fed rats at the dose of 49.3 (mg/kg/day); assay type: functional; procedure, shortened: as §3
[12] = test system: Rattus norvegicus; assay: Tested for in vivo inhibition of galactitol accumulation in the lens of galactose-fed rats at the dose of 93.6 (mg/kg/day); NS=Not significant; assay type: functional, organism-based; settings: Lens of camera-type eye; procedure, shortened: as §2
[13] = test system: Rattus norvegicus; assay: Tested for in vivo inhibition of galactitol accumulation in the lens of galactose-fed rats at the dose of 56.1 (mg/kg/day); assay type: functional, Lens of camera-type eye; procedure, shortened: as §2
[14] = test system: Rattus norvegicus; assay: Tested for in vivo inhibition of galactitol accumulation in the sciatic nerve of galactose-fed rats at the dose of 56.1 (mg/kg/day); assay type: functional; procedure, shortened: as §3
[15] = test system: Rattus norvegicus; assay: Tested for in vivo inhibition of galactitol accumulation in the lens of galactose-fed rats at the dose of 57.2 (mg/kg/day); assay type: functional, Lens of camera-type eye; procedure, shortened: as §2
[16] = test system: Rattus norvegicus; assay: Tested for in vivo inhibition of galactitol accumulation in the sciatic nerve of galactose-fed rats at the dose of 57.2 (mg/kg/day); assay type: functional; procedure, shortened: as §3
[17] = test system: Rattus norvegicus; assay: Tested for in vivo inhibition of galactitol accumulation in the sciatic nerve of galactose-fed rats at the dose of 55.4 (mg/kg/day); assay type: functional; procedure, shortened: as §3
[18] = test system: Rattus norvegicus; assay: Tested for in vivo inhibition of galactitol accumulation in the sciatic nerve of galactose-fed rats at the dose of 24.4 (mg/kg/day); assay type: functional; procedure, shortened: as §1
[19] = test system: Rattus norvegicus; assay: Tested for in vivo inhibition of galactitol accumulation in the lens of galactose-fed rats at the dose of 24.4 (mg/kg/day); NS=Not significant; assay type: functional, organism-based; settings: Lens of camera-type eye
[20] = test system: Rattus norvegicus; assay: Tested for in vivo inhibition of galactitol accumulation in the sciatic nerve of galactose-fed rats at the dose of 9.5 (mg/kg/day); assay type: functional; procedure, shortened: as §3
[21] = test system: Rattus norvegicus; assay: Tested for in vivo inhibition of galactitol accumulation in the lens of galactose-fed rats at the dose of 50.9 (mg/kg/day); assay type: functional, Lens of camera-type eye
[22] = test system: Rattus norvegicus; assay: Tested for in vivo inhibition of galactitol accumulation in the sciatic nerve of galactose-fed rats at the dose of 50.9 (mg/kg/day); assay type: functional; procedure, shortened: as §3

For COC(=O)NC(=O)CC1C(=O)N(Cc2ccc(Br)cc2F)C(=O)c2ccc(F)cc21 (stereo unspecified), the inhibition [1] was 55%, the Inhibition [2] was 78% and the inhibition [3] was “inactive”.

COC(=O)NC(=O)CC1C(=O)N(C)C(=O)c2ccc(Cl)cc21 (stereo unspecified) was tested, and the inhibition [1] was 65%, the Inhibition [4] was 54% and 81% and the Inhibition [5] was 24%. The Inhibition [6] was 53%.

CCN1C(=O)CC2(C1=O)C(=O)N(Cc1ccc(Br)cc1F)C(=O)c1ccccc12 (stereo unspecified) was tested, and the inhibition [1] was “inactive”, the Inhibition [7] was 37% and the Inhibition [8] was 65%.

COC(=O)NC(=O)CC1C(=O)N(Cc2nc3cc(C(F)(F)F)ccc3s2)C(=O)c2ccc(F)cc21 (stereo unspecified) was tested, and the inhibition [1] was 83%, the Inhibition [9] was 59% and the inhibition [10] was “inactive”. The Inhibition [11] was 39% and the inhibition [12] was “inactive”.

For NN1C(=O)CC2(C1=O)C(=O)N(Cc1ccc(Br)cc1F)C(=O)c1ccccc12 (stereo unspecified), the inhibition [1] was “inactive”, the Inhibition [13] was 82% and the Inhibition [14] was 72%.

With CC(=O)NN1C(=O)CC2(C(=O)N(Cc3ccc(Br)cc3F)C(=O)c3ccccc32)C1=O (stereo unspecified) the inhibition [1] was “inactive”, the Inhibition [15] was 25% and the Inhibition [16] was 73%.

For CN1C(=O)CC2(C(=O)N(Cc3ccc(Br)cc3F)C(=O)c3ccccc32)C(=O)N1C (stereo unspecified), the inhibition [1] was “inactive” and the Inhibition [17] was 76%.

With COC(=O)NC(=O)CC1C(=O)N(C)C(=O)c2ccc(Br)cc21 (stereo unspecified) the inhibition [1] was 82%, the Inhibition [18] was 68% and the inhibition [19] was “inactive”.

For CN1C(=O)CC2(C1=O)C(=O)N(Cc1nc3cc(C(F)(F)F)ccc3s1)C(=O)c1ccccc12 (stereo unspecified), the inhibition [1] was “inactive” and the Inhibition [20] was 82%.

For CCC(CC)=NN1C(=O)CC2(C(=O)N(Cc3ccc(Br)cc3F)C(=O)c3ccccc32)C1=O (stereo unspecified), the inhibition [1] was “inactive”, the Inhibition [21] was 71% and the Inhibition [22] was 98%.
